Measured values: ChEMBL document CHEMBL3244183, “Synthesis and antibacterial activity of isomeric 6- and 7-acetyl-3-methyl-2- quinoxalinecarbozamide 1,4-dioxides” (1978)
In brackets after ≈: the same amount, converted by molar mass.

How the values were obtained:
Type in all cases: functional
Escherichia coli [1] = test: Antimicrobial activity against Escherichia coli measured after overnight incubation by susceptibility test
How it was run: (§1)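 MIC by agar dilution: about 10^4 organisms applied with a replicating device onto brain-heart infusion agar holding twofold dilutions of drug; plates incubated overnight at 37 °C under anaerobic conditions (Gas Pak environment); MIC read as lowest inhibiting concentration.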

Streptococcus pyogenes [2] = test: Antimicrobial activity against Streptococcus pyogenes measured after overnight incubation by susceptibility test; how it was run: as §1
Pasteurella multocida [3] = test: Antimicrobial activity against Pasteurella multocida infected in mouse compound administered orally at 0.5 hr, 4 hrs and 24 hrs post infection; conditions: po, read-out: PD50
How it was run: (§2)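 Infections in male and female mice (11–13 g), given intraperitoneally at one to ten times the inoculum lethal to all nonmedicated mice within 4 days. Standardized cultures were suspended in brain-heart infusion broth. Doses were given at 0.5, 4.0 and 24 h post-infection. The 50% protective dose was derived by probit analysis.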

Salmonella enterica [4] = test: Ratio of PD50 for Salmonella choleraesuis infected in po dosed mouse to PD50 for Salmonella choleraesuis infected in sc dosed mouse
Salmonella enterica [5] = test: Antimicrobial activity against Salmonella choleraesuis infected in mouse compound administered orally at 0.5 hr, 4 hrs and 24 hrs post infection; conditions: po, read-out: PD50
How it was run: (§3)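 Male and female mice, 11–13 g. Acute systemic infection by intraperitoneal inoculation of 1–10 times the organism count killing 100% of untreated mice in 4 days; standardized cultures suspended in 5% hog gastric mucin. Treated 0.5 h after infection, again at 4.0 h and at 24 h. PD50 (50% protective dose) calculated by probit method.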

Pasteurella multocida [6] = test: Ratio of PD50 for Pasteurella multocida infected in po dosed mouse to PD50 for Pasteurella multocida infected in sc dosed mouse
Salmonella enterica [7] = test: Antimicrobial activity against Salmonella choleraesuis infected in mouse compound administered subcutaneously at 0.5 hr, 4 hrs and 24 hrs post infection; conditions: sc, read-out: PD50; how it was run: as §3
Streptococcus pyogenes [8] = test: Antimicrobial activity against Streptococcus pyogenes infected in mouse compound administered orally at 0.5 hr, 4 hrs and 24 hrs post infection; conditions: po, read-out: PD50; how it was run: as §2
Streptococcus pyogenes [9] = test: Ratio of PD50 for Streptococcus pyogenes infected in po dosed mouse to PD50 for Streptococcus pyogenes infected in sc dosed mouse
Escherichia coli [10] = test: Antimicrobial activity against Escherichia coli infected in mouse compound administered orally at 0.5 hr, 4 hrs and 24 hrs post infection; conditions: po, read-out: PD50; how it was run: as §3
Pasteurella multocida [11] = test: Antimicrobial activity against Pasteurella multocida infected in mouse compound administered subcutaneously at 0.5 hr, 4 hrs and 24 hrs post infection; conditions: sc, read-out: PD50; how it was run: as §2
Pasteurella multocida [12] = test: Antimicrobial activity against Pasteurella multocida measured after overnight incubation by susceptibility test; how it was run: as §1
Escherichia coli [13] = test: Ratio of PD50 for Escherichia coli infected in po dosed mouse to PD50 for Escherichia coli infected in sc dosed mouse
Salmonella enterica [14] = test: Antimicrobial activity against Salmonella choleraesuis measured after overnight incubation by susceptibility test
How it was run: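 MIC by agar dilution: about 10^4 organisms applied with a replicating device onto brain-heart infusion agar containing twofold dilutions of the quinoxaline 1,4-dioxide; incubated overnight at 37 °C under anaerobic conditions (Gas Pak).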

Streptococcus pyogenes [15] = test: Antimicrobial activity against Streptococcus pyogenes infected in mouse compound administered subcutaneously at 0.5 hr, 4 hrs and 24 hrs post infection; conditions: sc, read-out: PD50; how it was run: as §2
Escherichia coli [16] = test: Antimicrobial activity against Escherichia coli infected in mouse compound administered subcutaneously at 0.5 hr, 4 hrs and 24 hrs post infection; conditions: sc, read-out: PD50; how it was run: as §3

## CC(=O)c1ccc2c(c1)[n+]([O-])c(C(N)=O)c(C)[n+]2[O-]
Escherichia coli [1]
  MIC: 0.39 µg/mL (≈ 1.49 µM)
Streptococcus pyogenes [2]
  MIC: 0.39 µg/mL (≈ 1.49 µM)
Pasteurella multocida [3]
  ED50: 12.7 mg/kg
Salmonella enterica [4]
  Ratio: 2
Salmonella enterica [5]
  ED50: 9.1 mg/kg
Pasteurella multocida [6]
  Ratio: 2
Salmonella enterica [7]
  ED50: 4.5 mg/kg
Streptococcus pyogenes [8]
  ED50: 15 mg/kg
Streptococcus pyogenes [9]
  Ratio: 2
Escherichia coli [10]
  ED50: 13 mg/kg
Pasteurella multocida [11]
  ED50: 7.7 mg/kg
Pasteurella multocida [12]
  MIC: 0.19 µg/mL (≈ 0.727 µM)
Escherichia coli [13]
  Ratio: 2
Salmonella enterica [14]
  MIC: 0.19 µg/mL (≈ 0.727 µM)
Streptococcus pyogenes [15]
  ED50: 9.2 mg/kg
Escherichia coli [16]
  ED50: 5.6 mg/kg

## CC(=O)c1ccc2c(c1)[n+]([O-])c(C)c(C(N)=O)[n+]2[O-]
Escherichia coli [1]
  MIC: 0.39 µg/mL (≈ 1.49 µM)
Streptococcus pyogenes [2]
  MIC: 0.19 µg/mL (≈ 0.727 µM)
Pasteurella multocida [3]
  ED50: 13.6 mg/kg
Salmonella enterica [5]
  ED50: 9.9 mg/kg
Salmonella enterica [7]
  ED50: 7.6 mg/kg
Streptococcus pyogenes [8]
  ED50: 70 mg/kg
Escherichia coli [10]
  ED50: 12.6 mg/kg
Pasteurella multocida [11]
  ED50: 11.7 mg/kg
Pasteurella multocida [12]
  MIC: 0.39 µg/mL (≈ 1.49 µM)
Salmonella enterica [14]
  MIC: 0.39 µg/mL (≈ 1.49 µM)
Streptococcus pyogenes [15]
  ED50: 54 mg/kg
Escherichia coli [16]
  ED50: 10.9 mg/kg
